Assay results reported in ChEMBL document CHEMBL5149984, “Discovery of HN37 as a Potent and Chemically Stable Antiepileptic Drug Candidate” (J Med Chem, 2021).
pIC50: −log10 of the molar value.

Key:
[1] = Toxicity in C57BL/6 mouse assessed as sedative effect at 80 mg/kg; format: organism-based; details: in vivo
[2] = Metabolic stability in rat liver microsomes assessed as intrinsic clearance; format: ADME, Microsome; details: read-out: CLH
[3] = Metabolic stability in monkey liver microsomes assessed as intrinsic clearance; format: ADME, Macaca mulatta, Microsome; details: rhesus monkey, read-out: CLH
Cytochrome P450 3A4 = Cytochrome P450 3A4 (Homo sapiens, UniProt P08684); experiment: Time dependent inhibition of human liver microsome CYP3A4 preincubated for 0.5 hrs in presence or absence of NADPH followed by testosterone addition by LC-MS/MS method; format: ADME, microsomes
Cytochrome P450 3A4, sequence (P08684 whole entry): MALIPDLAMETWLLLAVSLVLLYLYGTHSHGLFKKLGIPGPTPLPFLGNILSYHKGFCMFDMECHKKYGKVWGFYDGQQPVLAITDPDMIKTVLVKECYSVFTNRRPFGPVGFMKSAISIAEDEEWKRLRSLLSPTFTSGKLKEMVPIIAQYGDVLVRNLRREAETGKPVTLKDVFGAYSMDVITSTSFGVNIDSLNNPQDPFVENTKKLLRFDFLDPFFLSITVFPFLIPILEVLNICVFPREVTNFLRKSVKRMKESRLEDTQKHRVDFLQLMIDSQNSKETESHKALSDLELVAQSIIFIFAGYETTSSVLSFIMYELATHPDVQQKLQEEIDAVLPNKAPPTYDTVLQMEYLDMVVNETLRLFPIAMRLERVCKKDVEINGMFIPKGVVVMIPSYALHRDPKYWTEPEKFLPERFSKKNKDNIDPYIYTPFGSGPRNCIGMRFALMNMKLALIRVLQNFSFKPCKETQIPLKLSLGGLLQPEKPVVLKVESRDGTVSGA
Outline: (§1)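 Human liver microsomes preincubated 0.5 h with 0.10–50 μM test compound, with or without NADPH, then CYP-specific probe substrate added and incubation continued. Metabolite measured by LC-MS/MS; % activity remaining relative to no-compound control; IC50 fitted by Probit model. For CYP3A4, midazolam 1′-hydroxylation and testosterone 6β-hydroxylation were read separately.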

CYP2B6 = CYP2B6 (Homo sapiens, UniProt P20813); experiment: Inhibition of human liver microsome CYP2B6 at 0.10 to 50 uM preincubated with NADPH for 0.5 hrs followed by substrate addition by LC-MS/MS method relative to control; format: ADME; details: liver microsomes, dose 0.1-50 µM
CYP2B6, sequence (P20813 whole entry): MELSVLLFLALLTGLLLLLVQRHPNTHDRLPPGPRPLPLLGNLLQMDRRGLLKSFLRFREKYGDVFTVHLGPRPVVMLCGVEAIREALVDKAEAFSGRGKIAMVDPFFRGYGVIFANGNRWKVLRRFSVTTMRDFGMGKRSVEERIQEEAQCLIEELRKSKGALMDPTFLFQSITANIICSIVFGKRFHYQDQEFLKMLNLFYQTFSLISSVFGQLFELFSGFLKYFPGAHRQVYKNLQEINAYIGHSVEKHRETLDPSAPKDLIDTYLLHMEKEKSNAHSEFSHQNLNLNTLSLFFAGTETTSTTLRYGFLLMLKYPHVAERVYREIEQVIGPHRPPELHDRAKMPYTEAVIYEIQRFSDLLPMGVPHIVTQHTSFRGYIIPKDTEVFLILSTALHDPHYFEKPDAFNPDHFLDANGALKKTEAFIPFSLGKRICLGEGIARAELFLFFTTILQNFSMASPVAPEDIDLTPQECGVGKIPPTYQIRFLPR

[4] = AUC(0 to t) in Sprague-Dawley rat brain at 6 mg/kg, po measured upto 24 hrs by LC-MS/MS method; format: ADME, organism-based; design: dose 6 mg/kg, time < 24 hrs, route po
Outline: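 Separate experiment in male SD rats given 6 mg/kg orally; blood and brain concentrations measured concurrently. Samples extracted with acetonitrile (brain homogenized in 10 volumes acetonitrile and sonicated) and analysed by LC−MS/MS; AUC0−t by trapezoidal method.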

[5] = Clearance in Kunming mouse plasma at 2 mg/kg, iv measured upto 24 hrs by LC-MS/MS method; format: ADME, organism-based
Outline: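 Male KM mice fasted 12 h before and 2 h after iv dosing at 2 mg/kg (oral formulation of 5% DMSO/5% Tween 80/saline diluted with saline containing 1% Tween 80); n = 3 per time point. Blood from the retro-orbital venous plexus at 0.083–24 h; plasma extracted with acetonitrile plus internal standard and analysed by LC−MS/MS.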

[6] = Tmax in Sprague-Dawley rat at 6 mg/kg, po measured upto 24 hrs by LC-MS/MS method; format: ADME, organism-based; details: in vivo
Outline: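 Male SD rats (180–220 g) dosed orally at 2, 6 and 20 mg/kg, handled like the mice: fasting, 5% DMSO/5% Tween 80/saline vehicle, acetonitrile extraction, LC-MS/MS of plasma. In a separate set at 6 mg/kg p.o., blood and brain were sampled together.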

[7] = Neurotoxicity in Kunming mouse assessed as motor impairment rate at 150 mg/kg, po after 1 hr by rotarod test; format: toxicity, organism-based; details: in vivo
Outline: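 Male KM mice dosed intragastrically with compound freshly suspended in 0.5% CMC-Na. Rotarod performance scored 1 h after dosing as the fraction of animals showing motor impairment. Fisher's exact test versus vehicle; TD50 from nonlinear dose−response fit.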

Cytochrome P450 2C19 = Cytochrome P450 2C19 (Homo sapiens, UniProt P33261); experiment: Time dependent inhibition of human liver microsome CYP2C19 preincubated for 0.5 hrs in presence or absence of NADPH followed by substrate addition by LC-MS/MS method; format: ADME, microsomes; outline: as §1
Cytochrome P450 2C19, sequence (P33261 whole entry): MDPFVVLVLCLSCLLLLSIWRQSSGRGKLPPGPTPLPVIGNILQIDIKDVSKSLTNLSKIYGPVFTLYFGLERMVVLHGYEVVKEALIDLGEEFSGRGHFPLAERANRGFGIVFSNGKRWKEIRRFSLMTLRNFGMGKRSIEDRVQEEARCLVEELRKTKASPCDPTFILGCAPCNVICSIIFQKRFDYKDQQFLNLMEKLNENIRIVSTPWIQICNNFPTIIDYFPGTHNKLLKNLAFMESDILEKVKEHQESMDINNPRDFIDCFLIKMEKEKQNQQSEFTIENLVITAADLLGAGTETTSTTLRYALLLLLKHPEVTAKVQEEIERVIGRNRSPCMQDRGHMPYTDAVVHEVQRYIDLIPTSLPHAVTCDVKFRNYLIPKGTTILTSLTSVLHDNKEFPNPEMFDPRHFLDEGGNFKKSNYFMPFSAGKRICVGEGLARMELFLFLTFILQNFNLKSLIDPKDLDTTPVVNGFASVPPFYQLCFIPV

[8] = Oral bioavailability in Kunming mouse plasma at 5 mg/kg measured upto 24 hrs by LC-MS/MS method; format: ADME, organism-based
Outline: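 Male KM mice (18−24 g) fasted 12 h before and 2 h after dosing, given 5 mg/kg orally in 5% DMSO/5% Tween 80/90% normal saline (n = 3 per time point). Aortic blood taken at 0.25–24 h and whole brain collected. Acetonitrile extraction with internal standard, then LC−MS/MS. Bioavailability calculated against the 2 mg/kg i.v. arm.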

Row | SMILES | Activity [1] | CLint scaled [2] [L/h/kg] | CLint scaled [3] [L/h/kg] | pIC50 (Cytochrome P450 3A4) | inhibition at 0.5 h, up to 50 µM (CYP2B6) [%] | AUC(0-t) at 24 h [4] [µg·h/mL] | clearance [5] [L/h/kg] | Tmax [6] [min] | Activity [7] [%] | pIC50 (Cytochrome P450 2C19) | bioavailability [8] [%]
1 | CCOC(=O)Nc1ccc(NCc2ccc(F)cc2)cc1N [EZOGABINE] | Toxic |  |  |  |  |  |  |  |  |  | 
2 | C#CCN(Cc1ccc(F)cc1)c1cc(C)c(NC(=O)OC)c(C)c1 |  | 6.3 | 6.72 | < 4.30 | < 25 | 1.52 | 3.68 | 40.2 | 87.5 | < 4.30 | 24.2
